Calls of active or inactive are those of the source. No cut-off for these calls is given here.
Assays:
PC-12 [1] = experiment: Neuroprotective activity against H2O2-induced toxicity in rat PC12 cells assessed as cell viability at 5 to 10 uM pretreated for 24 hrs followed by H2O2 challenge and measured after 12 hrs coincubated with ebselen by MTT assay relative to control; type: functional
Outline: (§1)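 PC12 cells seeded at 1 × 10⁴ cells/well and grown 1 d, then pretreated 24 h with compound, alone or with ebselen. Medium replaced with fresh medium containing the insult (H2O2 400 µM or 6-OHDA 200 µM), incubated 12 h. Viability by MTT assay, relative to control. Mean ± SD of three independent experiments.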

PC-12 [2] = experiment: Cytotoxicity against rat PC12 cells at 20 uM after 24 hrs by MTT assay; type: cell-based; conditions: pc-12, 24 h
PC-12 [3] = experiment: Neuroprotective activity against H2O2-induced toxicity in rat PC12 cells assessed as cell viability at 10 uM pretreated for 24 hrs followed by H2O2 challenge and measured after 12 hrs by MTT assay relative to control; type: functional, cell-based
Outline: (§2)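 Medium was replaced with fresh medium containing H2O2 (400 μM) or 6-OHDA (200 μM), and incubation continued 12 h. Viability was read by MTT assay. Mean ± SD, three independent experiments.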

PC-12 [4] = experiment: Neuroprotective activity against 6-OHDA-induced toxicity in rat PC12 cells assessed as increase in cell viability at 5 uM pretreated for 24 hrs followed by 6-OHDA challenge and measured after 12 hrs by MTT assay; type: functional, cell-based; outline: as §2
PC-12 [5] = experiment: Neuroprotective activity against 6-OHDA-induced toxicity in rat PC12 cells assessed as increase in cell viability at 10 uM pretreated for 24 hrs followed by 6-OHDA challenge and measured after 12 hrs by MTT assay; type: functional, cell-based; outline: as §2
PC-12 [6] = experiment: Cytoprotective activity against H2O2-induced damage in rat PC12 cells assessed as decrease in ROS accumulation preincubated for 24 hrs followed by H2O2 challenge measured after 12 hrs by DCFH-DA dye-based fluorescence analysis; type: functional, cell-based
Outline: (§3)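 Intracellular ROS was detected by DCFH-DA staining, which esterases deacetylate and ROS oxidise to fluorescent dichlorofluorescein. Fluorescence was quantified on a microplate reader.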

PC-12 [7] = experiment: Cytoprotective activity against H2O2-induced damage in rat PC12 cells assessed as decrease in ROS accumulation preincubated for 24 hrs followed by H2O2 challenge measured after 12 hrs by DCFH-DA dye-based inverted fluorescence microscopic analysis; type: functional, cell-based
Outline: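 PC12 cells were pretreated with compound (5 or 10 µM), then challenged with H2O2 and stained with DCFH-DA to show ROS. Fluorescence images were taken by inverted fluorescence microscopy.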

PC-12 [8] = experiment: Neuroprotective activity against 6-OHDA-induced toxicity in rat PC12 cells assessed as increase in cell viability at 5 to 10 uM pretreated for 24 hrs followed by 6-OHDA challenge and measured after 12 hrs coincubated with ebselen by MTT assay; type: functional, cell-based; outline: as §1
PC-12 [9] = experiment: Antioxidant activity against H2O2-induced oxidative stress in rat PC12 cells assessed as decrease in ROS accumulation at 5 uM preincubated for 24 hrs followed by H2O2 challenge and measured after 12 hrs by DCFH-DA dye-based fluorescence analysis; type: functional, cell-based; outline: as §3
PC-12 [10] = experiment: Antioxidant activity against H2O2-induced oxidative stress in rat PC12 cells assessed as decrease in ROS accumulation at 5 uM preincubated for 24 hrs followed by H2O2 challenge and measured after 12 hrs coincubated with ebselen by DCFH-DA dye-based fluorescence analysis; type: functional, cell-based
Outline: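 PC12 cells pretreated with compound (5 or 10 µM) alone or together with ebselen, then challenged with H2O2. Intracellular ROS detected by DCFH-DA staining, which is deacetylated in cells and oxidised by ROS to fluorescent dichlorofluorescein. Imaged by inverted fluorescence microscopy and quantified on a fluorescence microplate reader.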

PC-12 [11] = experiment: Antioxidant activity against H2O2-induced oxidative stress in rat PC12 cells assessed as decrease in ROS accumulation preincubated for 24 hrs followed by H2O2 challenge and measured after 12 hrs coincubated with tubastatin A by DCFH-DA dye-based fluorescence analysis; type: functional, cell-based; outline: as §3
PC-12 [12] = experiment: Cytotoxicity against rat PC12 cells at 20 uM in presence of ebselen after 24 hrs by MTT assay; type: cell-based; conditions: pc-12, 24 h
Outline: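 PC12 cells exposed for 24 h to compound at 10 or 20 µM, alone or combined with ebselen. Viability by MTT assay. Mean ± SD of three independent experiments.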

[13] = biological target: T1, Protein deacetylase HDAC6 (Homo sapiens, UniProt Q9UBN7); experiment: Inhibition of recombinant human HDAC6 using fluorogenic HDAC substrate preincubated for 15 mins followed by substrate addition and measured after 30 mins by fluorescence analysis
T1 sequence (Q9UBN7 whole entry): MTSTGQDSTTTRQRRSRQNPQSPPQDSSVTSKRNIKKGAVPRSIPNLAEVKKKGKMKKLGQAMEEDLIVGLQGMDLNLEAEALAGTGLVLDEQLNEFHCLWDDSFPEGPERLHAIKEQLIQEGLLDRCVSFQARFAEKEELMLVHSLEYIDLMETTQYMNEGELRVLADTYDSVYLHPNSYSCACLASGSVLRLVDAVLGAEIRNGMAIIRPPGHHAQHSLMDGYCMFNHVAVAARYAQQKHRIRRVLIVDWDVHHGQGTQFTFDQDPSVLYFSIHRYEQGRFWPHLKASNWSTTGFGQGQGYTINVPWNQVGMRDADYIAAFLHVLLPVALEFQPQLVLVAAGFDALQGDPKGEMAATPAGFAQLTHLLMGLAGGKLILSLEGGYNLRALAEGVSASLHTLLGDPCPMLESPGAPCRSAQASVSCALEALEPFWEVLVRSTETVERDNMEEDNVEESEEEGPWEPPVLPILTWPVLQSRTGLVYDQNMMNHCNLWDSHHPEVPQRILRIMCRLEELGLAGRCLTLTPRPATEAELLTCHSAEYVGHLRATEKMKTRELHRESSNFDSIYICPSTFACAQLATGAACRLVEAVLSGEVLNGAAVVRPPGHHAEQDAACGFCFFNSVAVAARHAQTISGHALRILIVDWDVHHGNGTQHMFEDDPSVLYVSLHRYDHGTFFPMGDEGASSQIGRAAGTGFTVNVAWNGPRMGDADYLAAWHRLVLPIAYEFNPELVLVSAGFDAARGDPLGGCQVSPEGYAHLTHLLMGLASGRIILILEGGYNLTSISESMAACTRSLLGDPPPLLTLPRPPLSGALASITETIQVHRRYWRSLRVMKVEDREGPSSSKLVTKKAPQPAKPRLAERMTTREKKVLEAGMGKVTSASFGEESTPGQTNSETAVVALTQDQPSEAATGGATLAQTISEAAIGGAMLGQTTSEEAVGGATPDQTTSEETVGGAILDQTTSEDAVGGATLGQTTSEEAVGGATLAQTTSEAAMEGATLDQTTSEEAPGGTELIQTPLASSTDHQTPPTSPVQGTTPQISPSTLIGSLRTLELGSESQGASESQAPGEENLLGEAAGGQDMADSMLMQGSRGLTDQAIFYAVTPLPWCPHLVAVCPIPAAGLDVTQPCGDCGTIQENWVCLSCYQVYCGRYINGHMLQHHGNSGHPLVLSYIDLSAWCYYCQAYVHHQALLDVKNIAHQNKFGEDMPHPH

Histone deacetylase 3 = Histone deacetylase 3 (Homo sapiens, UniProt O15379); experiment: Inhibition of recombinant human HDAC3 using fluorogenic HDAC substrate after 30 mins by fluorescence analysis
[14] = Antioxidant activity assessed as H2O2 radical scavenging at 10 uM up to 200 mins; type: functional
Outline: (§4)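 Kinetic peroxide scavenging by GSH at 25 °C in 100 mM phosphate buffer, pH 7.5. Final conditions: EDTA 1 mM, GSH 0.25 mM, NADPH 0.50 mM, glutathione reductase 1.3 unit·mL-1, peroxide 0.20 mM (H2O2, t-BuOOH or Cum-OOH), catalyst 10 μM. Scavenging was followed over time, and maximal scavenging was derived. Mean ± SE, three independent experiments.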

[15] = Antioxidant activity assessed as tert-butyl hydroperoxide radical scavenging at 10 uM up to 200 mins; type: functional; outline: as §4
[16] = Antioxidant activity assessed as cumene hydroperoxide radical scavenging at 10 uM up to 200 mins; type: functional; outline: as §4
PC-12 [17] = experiment: Neuroprotective activity against H2O2-induced toxicity in rat PC12 cells assessed as cell viability at 5 uM pretreated for 24 hrs followed by H2O2 challenge and measured after 12 hrs by MTT assay relative to control; type: functional; conditions: read-out: Activity; outline: as §2
[18] = biological target: T2, Histone deacetylase 6 (Rattus norvegicus) (UniProt Q99P97); experiment: Inhibition of HDAC6 in rat PC12 cells assessed as increase in acetylated alpha-tubulin expression after 24 hrs by Western blot analysis; type: cell-based
T2 sequence (whole entry): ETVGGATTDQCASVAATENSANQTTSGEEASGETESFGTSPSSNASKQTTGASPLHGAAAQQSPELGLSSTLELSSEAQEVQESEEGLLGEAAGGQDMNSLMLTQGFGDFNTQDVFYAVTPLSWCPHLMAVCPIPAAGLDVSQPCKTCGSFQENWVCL
Outline: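 Cellular HDAC6 inhibition: PC12 cells were incubated with compound at 0.01, 0.1, 1 and 10 μM. Acetylated α-tubulin and total α-tubulin were detected by Western blot, and their ratio was assessed.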

[19] = Antioxidant activity assessed as H2O2 radical scavenging at 10 uM measured within 180 mins; type: functional; outline: as §4
[20] = Antioxidant activity assessed as tert-butyl hydroperoxide radical scavenging at 10 uM measured within 180 mins; type: functional; outline: as §4
[21] = Antioxidant activity assessed as cumene hydroperoxide radical scavenging at 10 uM measured within 180 mins; type: functional; outline: as §4

Sequence of Histone deacetylase 3 (O15379 whole entry): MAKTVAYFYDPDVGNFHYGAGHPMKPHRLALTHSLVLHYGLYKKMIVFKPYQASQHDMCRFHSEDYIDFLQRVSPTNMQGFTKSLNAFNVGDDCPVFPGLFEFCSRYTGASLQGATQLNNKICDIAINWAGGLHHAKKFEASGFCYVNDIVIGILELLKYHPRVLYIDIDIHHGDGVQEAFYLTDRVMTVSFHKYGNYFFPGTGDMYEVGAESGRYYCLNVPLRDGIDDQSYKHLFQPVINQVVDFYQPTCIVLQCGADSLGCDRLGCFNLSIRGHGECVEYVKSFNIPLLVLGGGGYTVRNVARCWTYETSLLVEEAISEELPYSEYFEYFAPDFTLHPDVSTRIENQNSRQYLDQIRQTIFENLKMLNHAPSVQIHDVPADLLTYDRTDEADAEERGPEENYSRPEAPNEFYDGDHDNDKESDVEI

CN1CCc2c(c3ccccc3n2Cc2ccc(C(=O)NO)cc2)C1 [TUBASTATIN A]
Activity (PC-12 [1]): 90% | Activity (PC-12 [2]): Non-Toxic | Activity (PC-12 [3]): Active | Activity (PC-12 [4]): Active | Activity (PC-12 [5]): Active | Activity (PC-12 [6]): Active | Activity (PC-12 [7]): Active | Activity (PC-12 [8]): Active | Activity (PC-12 [9]): Active | Activity (PC-12 [10]): Active | Activity (PC-12 [11]): Dose-dependent effect | Activity (PC-12 [12]): Non-Toxic

O=C(NO)c1ccc(Cn2[se]c3ccc(C(F)(F)F)cc3c2=O)cc1
IC50 [13]: 0.584 µM

O=C(NO)c1ccc(Cn2[se]c3ccc(F)cc3c2=O)cc1
IC50 [13]: 0.178 µM

O=C(CCCOc1ccc(-n2[se]c3ccccc3c2=O)cc1)NO
IC50 [13]: 0.903 µM

O=C(NO)c1ccc(Cn2[se]c3ccccc3c2=O)cc1
IC50 [13]: 0.037 µM | IC50 (Histone deacetylase 3): 1.3 µM | Activity [14]: 62% | Activity [15]: 78% | Activity [16]: 37% | Activity (PC-12 [2]): Non-Toxic | viability at 5 µM (PC-12 [17]): 90% | Activity (PC-12 [4]): Active | Activity (PC-12 [5]): Active | Activity (PC-12 [6]): Active | Activity (PC-12 [7]): Active | inhibition [18]: Dose-dependent effect | Activity (PC-12 [9]): Active | Activity (PC-12 [11]): Dose-dependent effect

O=C(NO)c1ccc(Cn2[se]c3ccc(O)cc3c2=O)cc1
IC50 [13]: 0.188 µM | Activity (PC-12 [2]): Non-Toxic | Activity (PC-12 [3]): Active | Activity (PC-12 [4]): Active | Activity (PC-12 [5]): Active | Activity [19]: Active | Activity [20]: Active | Activity [21]: Active

O=C(CCCCCn1[se]c2ccccc2c1=O)NO
IC50 [13]: 0.181 µM

O=C(NO)c1ccc(-n2[se]c3ccccc3c2=O)cc1
IC50 [13]: 1.97 µM

O=C(CCCCn1[se]c2ccccc2c1=O)NO
IC50 [13]: 0.356 µM

Reference: ChEMBL document CHEMBL4261629 (Bioorg Med Chem, 2018)
